Data as given in ChEMBL document CHEMBL4145650, “Napabucasin and Related Heterocycle-Fused Naphthoquinones as STAT3 Inhibitors with Antiproliferative Activity against Cancer Cells” (J Nat Prod, 2018).
pEC50, pIC50: −log10 of the molar value. The source made the active and inactive calls. The rule behind the calls is not given here.

Experiments:
[1] = tested on: MDA-MB-231; assay: Cell cycle arrest in human MDA-MB-231 cells assessed as accumulation at G2 phase at 10 uM measured after 24 hrs by propidium iodide staining based flow cytometry (reference value: 23%); assay type: functional
[2] = tested on: MDA-MB-231; assay: Induction of apoptosis in human MDA-MB-231 cells assessed as late apoptotic cells at 10 umol/L measured after 4 hrs by annexin-V-FITC/7-AAD staining based flow cytometric analysis relative to control
[3] = tested on: MDA-MB-231; assay: Cell cycle arrest in human MDA-MB-231 cells assessed as accumulation at sub-G0 phase at 30 uM measured after 24 hrs by propidium iodide staining based flow cytometry (reference value: 3%); assay type: functional
[4] = tested on: MDA-MB-231; assay: Induction of apoptosis in human MDA-MB-231 cells assessed as late apoptotic cells at 10 umol/L measured after 24 hrs by annexin-V-FITC/7-AAD staining based flow cytometric analysis relative to control; assay type: functional
[5] = biological target: T1, Signal transducer and activator of transcription 3 (Homo sapiens, UniProt P40763); assay: Inhibition of STAT3 phosphorylation at Y705 in human MDA-MB-231 cells after 4 hrs by HTRF assay; assay type: cell-based
Method in brief: (§1)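 MDA-MB-231 cells (10^5/well) were left to adhere overnight, serum-starved for 4 h in DMEM, then treated with 0.1–30 μmol/L compound (0.5% final DMSO) for 4 h at 37 °C. Lysates were incubated 24 h at room temperature with Eu-cryptate/d2 antibody pairs for phospho-STAT3 (Y705) or total STAT3. The 665/620 nm HTRF ratio was taken and phospho/total normalized. EC50 was obtained by nonlinear regression.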

[6] = tested on: MDA-MB-231; assay: Induction of apoptosis in human MDA-MB-231 cells assessed as viable cells at 10 umol/L measured after 8 hrs by annexin-V-FITC/7-AAD staining based flow cytometric analysis (reference value: 97 to 98%); assay type: functional; conditions: MDA-MB-231, 8 h, read-out: Activity
[7] = tested on: MDA-MB-231; assay: Cell cycle arrest in human MDA-MB-231 cells assessed as accumulation at G1 phase at 10 uM measured after 24 hrs by propidium iodide staining based flow cytometry (reference value: 62%); assay type: functional
[8] = tested on: MDA-MB-231; assay: Cell cycle arrest in human MDA-MB-231 cells assessed as accumulation at S phase at 3 uM measured after 24 hrs by propidium iodide staining based flow cytometry (reference value: 12%); assay type: functional
[9] = tested on: MDA-MB-231; assay: Induction of apoptosis in human MDA-MB-231 cells assessed as late apoptotic cells at 10 umol/L measured after 8 hrs by annexin-V-FITC/7-AAD staining based flow cytometric analysis relative to control; assay type: functional
[10] = tested on: MDA-MB-231; assay: Cell cycle arrest in human MDA-MB-231 cells assessed as accumulation at S phase at 1 uM measured after 24 hrs by propidium iodide staining based flow cytometry (reference value: 12%); assay type: functional
[11] = tested on: MDA-MB-231; assay: Induction of apoptosis in human MDA-MB-231 cells assessed as viable cells at 10 umol/L measured after 4 hrs by annexin-V-FITC/7-AAD staining based flow cytometric analysis (reference value: 97 to 98%); assay type: functional; conditions: MDA-MB-231, 4 h, read-out: Activity
[12] = tested on: MDA-MB-231; assay: Cell cycle arrest in human MDA-MB-231 cells assessed as accumulation at G2 phase at 3 uM measured after 24 hrs by propidium iodide staining based flow cytometry (reference value: 23%); assay type: functional
[13] = tested on: MDA-MB-231; assay: Cell cycle arrest in human MDA-MB-231 cells assessed as accumulation at S phase at 10 uM measured after 24 hrs by propidium iodide staining based flow cytometry (reference value: 12%); assay type: functional
[14] = biological target: T1, Signal transducer and activator of transcription 3; assay: Inhibition of STAT3 phosphorylation at Y705 in human MDA-MB-231 cells assessed as reduction in ratio of phosphorylated STAT3 to total STAT3 level after 4 hrs by HTRF assay; assay type: cell-based; method in brief: as §1
[15] = biological target: T1, Signal transducer and activator of transcription 3; assay: Binding affinity to STAT3 in human MDA-MB-231 cells at 100 uM measured after 1 hr by DARTS-Western blot analysis; assay type: cell-based
Method in brief: (§2)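 A nondenaturing lysate of MDA-MB-231 cells (M-PER with protease and phosphatase inhibitors) was incubated with compound at 100 μmol/L or DMSO for 1 h at room temperature in the dark. TNC buffer pH 8.0 was added, then thermolysin (1:3000 of protein) for 30 min at room temperature; undigested controls were kept. Run on SDS-PAGE with 10 μg protein per lane, then Western blot with anti-STAT3.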

[16] = tested on: K562; assay: Antiproliferative activity against human K562 cells measured after 48 hrs by MTT assay; assay type: functional, cell-based; conditions: K562, 48 h
Method in brief: (§3)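 Cells kept in 10% FBS medium with penicillin/streptomycin/L-glutamine at 37 °C, 5% CO2 (MDA-MB-231 in DMEM, K562 in RPMI 1640). Viability read by MTT reduction to formazan after 48 h of exposure. IC50 obtained by nonlinear regression against vehicle control, given as mean ±SD of three independent experiments (n = 2 where footnoted).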

[17] = tested on: MDA-MB-231; assay: Cell cycle arrest in human MDA-MB-231 cells assessed as accumulation at G1 phase at 3 uM measured after 24 hrs by propidium iodide staining based flow cytometry (reference value: 62%); assay type: functional
[18] = tested on: MDA-MB-231; assay: Effect on total STAT3 level in human MDA-MB-231 cells at 0.1 to 30 umol/L after 4 hrs by HTRF assay; assay type: cell-based; conditions: mda-mb-231, 4 h; method in brief: as §1
[19] = tested on: MDA-MB-231; assay: Cell cycle arrest in human MDA-MB-231 cells assessed as accumulation at G2 phase at 30 uM measured after 24 hrs by propidium iodide staining based flow cytometry (reference value: 23%); assay type: functional
[20] = tested on: MDA-MB-231; assay: Induction of apoptosis in human MDA-MB-231 cells assessed as increase in early apoptotic cells at 10 umol/L measured after 4 to 24 hrs by annexin-V-FITC/7-AAD staining based flow cytometric analysis; assay type: functional, cell-based
[21] = tested on: MDA-MB-231; assay: Cell cycle arrest in human MDA-MB-231 cells assessed as accumulation at G1 phase at 30 uM measured after 24 hrs by propidium iodide staining based flow cytometry (reference value: 62%); assay type: functional
[22] = tested on: MDA-MB-231; assay: Induction of apoptosis in human MDA-MB-231 cells assessed as viable cells at 10 umol/L measured after 24 hrs by annexin-V-FITC/7-AAD staining based flow cytometric analysis (reference value: 97 to 98%); assay type: functional; conditions: MDA-MB-231, 24 h, read-out: Activity
[23] = tested on: MDA-MB-231; assay: Induction of apoptosis in human MDA-MB-231 cells assessed as viable cells at 10 umol/L measured after 2 hrs by annexin-V-FITC/7-AAD staining based flow cytometric analysis (reference value: 97 to 98%); assay type: functional; conditions: MDA-MB-231, 2 h, read-out: Activity
[24] = tested on: MDA-MB-231; assay: Antiproliferative activity against human MDA-MB-231 cells measured after 48 hrs by MTT assay; assay type: functional, cell-based; conditions: MDA-MB-231, 48 h; method in brief: as §3
[25] = tested on: K562; assay: Induction of superoxide generation in human K562 cells at 5 umol/L measured after 24 hrs in presence of NQO1 inhibitor dicoumarol by DHE staining based flow cytometry; assay type: functional, cell-based
Method in brief: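 Cells were treated with compound at 5 μmol/L or DMSO for 24 h, with or without dicoumarol preincubation (5 μmol/L, 30 min), then stained with DHE for 30 min. 2-OH-DHE fluorescence was read by flow cytometry and expressed relative to vehicle control. At least three independent measurements.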

[26] = biological target: T1, Signal transducer and activator of transcription 3; assay: Binding affinity to STAT3 in human MDA-MB-231 cells at 100 uM treated for 1 hr followed by thermolysin addition measured after 30 mins by DARTS-Western blot analysis; assay type: cell-based; method in brief: as §2
[27] = tested on: MDA-MB-231; assay: Cell cycle arrest in human MDA-MB-231 cells assessed as accumulation at G1 phase at 1 uM measured after 24 hrs by propidium iodide staining based flow cytometry (reference value: 62%); assay type: functional
[28] = tested on: MDA-MB-231; assay: Induction of apoptosis in human MDA-MB-231 cells assessed as viable cells at 10 umol/L measured after 6 hrs by annexin-V-FITC/7-AAD staining based flow cytometric analysis (reference value: 97 to 98%); assay type: functional; conditions: MDA-MB-231, 6 h, read-out: Activity
[29] = tested on: MDA-MB-231; assay: Cell cycle arrest in human MDA-MB-231 cells assessed as accumulation at sub-G0 phase at 3 uM measured after 24 hrs by propidium iodide staining based flow cytometry (reference value: 3%); assay type: functional
[30] = tested on: MDA-MB-231; assay: Cell cycle arrest in human MDA-MB-231 cells assessed as accumulation at S phase at 30 uM measured after 24 hrs by propidium iodide staining based flow cytometry (reference value: 12%); assay type: functional
[31] = tested on: MDA-MB-231; assay: Cell cycle arrest in human MDA-MB-231 cells assessed as accumulation at G2 phase at 1 uM measured after 24 hrs by propidium iodide staining based flow cytometry (reference value: 23%); assay type: functional
[32] = tested on: MDA-MB-231; assay: Cell cycle arrest in human MDA-MB-231 cells assessed as accumulation at sub-G0 phase at 1 uM measured after 24 hrs by propidium iodide staining based flow cytometry (reference value: 3%); assay type: functional
[33] = tested on: MDA-MB-231; assay: Induction of apoptosis in human MDA-MB-231 cells assessed as late apoptotic cells at 10 umol/L measured after 4 hrs by annexin-V-FITC/7-AAD staining based flow cytometric analysis relative to control; assay type: functional
[34] = tested on: MDA-MB-231; assay: Cell cycle arrest in human MDA-MB-231 cells assessed as accumulation at sub-G0 phase at 10 uM measured after 24 hrs by propidium iodide staining based flow cytometry (reference value: 3%); assay type: functional

T1 sequence (P40763 whole entry): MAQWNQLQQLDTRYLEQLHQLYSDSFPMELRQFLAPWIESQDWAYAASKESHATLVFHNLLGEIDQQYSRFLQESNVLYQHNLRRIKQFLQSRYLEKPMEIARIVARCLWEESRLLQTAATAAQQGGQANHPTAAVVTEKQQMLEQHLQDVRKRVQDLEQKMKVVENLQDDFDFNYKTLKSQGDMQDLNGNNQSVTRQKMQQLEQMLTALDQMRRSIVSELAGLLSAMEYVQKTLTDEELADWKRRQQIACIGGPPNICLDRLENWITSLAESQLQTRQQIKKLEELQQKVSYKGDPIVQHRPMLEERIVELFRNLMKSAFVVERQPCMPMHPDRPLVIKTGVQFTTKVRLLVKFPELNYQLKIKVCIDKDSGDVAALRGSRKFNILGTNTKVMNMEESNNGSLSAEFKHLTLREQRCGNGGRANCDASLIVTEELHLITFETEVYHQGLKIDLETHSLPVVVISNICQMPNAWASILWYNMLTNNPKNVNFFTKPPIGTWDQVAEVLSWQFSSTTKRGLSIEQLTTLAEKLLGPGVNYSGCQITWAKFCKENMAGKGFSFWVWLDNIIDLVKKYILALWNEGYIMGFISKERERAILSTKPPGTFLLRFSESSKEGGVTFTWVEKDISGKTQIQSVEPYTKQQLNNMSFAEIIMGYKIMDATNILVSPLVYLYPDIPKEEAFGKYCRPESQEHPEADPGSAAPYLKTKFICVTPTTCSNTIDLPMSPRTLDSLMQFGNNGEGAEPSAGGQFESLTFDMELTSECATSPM

pEC50 [5]: 6.06
pEC50 [14]: 6.10
Activity [15]: inactive
pIC50 [16]: 5.96
pIC50 [24]: 6.13
Activity [26]: Active
SMILES: CC(=O)c1cc2c(o1)-c1ccccc1C(=O)C2=O
Activity [1]: 20%
Activity [2]: 14%
Activity [3]: 5%
Activity [4]: 89%
viability at 10 µM [6]: 67%
Activity [7]: 63%
Activity [8]: 13%
Activity [9]: 31%
Activity [10]: 14%
viability at 10 µM [11]: 82%
Activity [12]: 23%
Activity [13]: 15%
Activity [17]: 59%
Activity [18]: Non-Toxic
Activity [19]: 20%
Activity [20]: inactive
Activity [21]: 60%
viability at 10 µM [22]: 9%
viability at 10 µM [23]: 93%
Activity [25]: inactive
Activity [27]: 60%
viability at 10 µM [28]: 83%
Activity [29]: 5%
Activity [30]: 15%
Activity [31]: 23%
Activity [32]: 3%
Activity [33]: 14%
Activity [34]: inactive
